“And” between values parts separate entries of the source, which are not always exact repeats. Equal entries are not always repeated. Inconclusive results are not listed. The source made the active and inactive calls.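 How the source made its calls: active means every repeat test active, with falling cell-viability signal and fitted midpoint potency at most ten times the top dose; inconclusive means tests disagree, flat partial drop, or a poor curve fit; inactive means every test flat, too weak, or rising.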
Columns and labels:
[1] = test system: HMLE_shECad viability, CellTiter-Glo luminescence, 72 h; assay: growth inhibition of HMLE_shECad stem-like cells, dose response, cell-based, luminescence, dry powder, set 2 (AID 493226)
Procedure, shortened: (§1)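 Test system: HMLE_shECad model of stem-like breast cancer cells; amount: 2000 cells per well; buffer or medium: serum-free CSC screening medium; compound dosing: 100 nL pinned compound; incubation: cell attachment ≥4 h, then compound exposure ~70-74 h, 37 °C, 5% CO2; technique: CellTiter-Glo luminescence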

[2] = as above; details: HMLE_shECad viability, CellTiter-Glo luminescence, 72 h; at 30 µM (top of the series)
Procedure, shortened: as §1

SMILES	AC50 [1]	activity change, negative = inhibition [2]
COc1ccc(/C=C/C(=O)NC2=NCCS2)c(OC)c1	9.45 µM	–
O=Cc1ccc[nH]1	–	-5.79% (inactive)
CN(C)c1ccc(/C=C/C(=O)NC2=NCCS2)cc1	27.3 µM	–
COc1cc(/C=C/C(=O)NC2=NCCS2)cc(OC)c1OC	–	0.693% (inactive)
O=C(COc1ccccc1F)N/N=C/c1ccc[nH]1	–	3.8% (inactive)
O=C(COc1ccc(Cl)cc1Cl)N/N=C/c1ccco1	–	-7.8% (inactive)
CC(=O)Oc1ccc(/C=C/C(=O)NC2=NCCS2)cc1	–	-16.2% (inactive)
NNC(=O)COc1ccc(Cl)cc1Cl	–	-13% (inactive)
O=C(CCc1ccccc1)NC1=NCCS1	–	-2.41% (inactive)
Cc1csc(NC(=O)c2ccc(COc3ccccc3)o2)n1	1.18 µM	–
CC(C)c1ccc(/C=C/C(=O)O)cc1	–	4.33% (inactive)
O=C(COc1cc(Cl)ccc1Cl)N/N=C/c1ccc[nH]1	3.39 µM	–
O=C(/C=C/c1ccc(Cl)c(Cl)c1)NC1=NCCS1	–	8.35% (inactive)
O=C(COc1ccc(Cl)cc1)N/N=C/c1ccc[nH]1	22.5 µM	–
O=C(/C=C/c1cc(Cl)ccc1Cl)NC1=NCCS1	–	-13.1% (inactive)
CCN(CC)C(=O)/C=C/c1ccc(C(C)C)cc1	–	-2.71% (inactive)
O=C(COc1ccc(Cl)cc1Cl)N/N=C/c1ccc[nH]1	2.38 µM and 3.33 µM	–
O=C(NC1=NCCS1)c1cc2ccccc2[nH]1	–	-16.7% (inactive)
CC(C)c1ccc(/C=C/C(=O)Nc2ccccc2)cc1	3.44 µM	–
CC(C)(C)c1ccc2c(c1)OC(C(=O)N/N=C/c1ccc[nH]1)CO2 (stereo not given)	2.52 µM and 2.79 µM	–

SMILES	AC50 [1]	activity change, negative = inhibition [2]
COc1ccc(OC)c(/C=C/C(=O)NC2=NCCS2)c1	–	4.36% (inactive)
O=C(O)c1ccc(COc2ccccc2)o1	–	-1.91% (inactive)
O=C(NC1CCCC1)c1ccc(COc2ccccc2)o1	–	-15.7% (inactive)
Cc1ccc(/C=N/NC(=O)COc2ccc(Cl)cc2Cl)[nH]1	14.3 µM	–
Cc1ccccc1/C=C/C(=O)NC1=NCCS1	–	-11.7% (inactive)
Cc1csc(NC(=O)/C=C/c2ccc(C(C)C)cc2)n1	3.29 µM	–
Cc1cc(C)c(/C=N/NC(=O)COc2ccc(Cl)cc2Cl)[nH]1	12.6 µM	–
O=C(C#Cc1ccccc1)NC1=NCCS1	–	3.65% (inactive)
O=C(COc1ccc(Cl)cc1Cl)N/N=C/c1cnc[nH]1	–	3.31% (inactive)
Cc1ccccc1NCC(=O)N/N=C/c1ccc[nH]1	–	-14.1% (inactive)
CCNC(=O)/C=C/c1ccc(C(C)C)cc1	–	0.062% (inactive)
O=C(COc1ccc(Cl)cc1Cl)N/N=C/c1cccs1	–	-4.9% (inactive)
O=C(COc1c(Cl)cc(Cl)cc1Cl)N/N=C/c1ccc[nH]1	1.16 µM	–
O=C(COc1ccc(F)cc1Cl)N/N=C/c1ccc[nH]1	8.88 µM	–
C/C(=N\NC(=O)COc1ccc(Cl)cc1Cl)c1ccc[nH]1	–	-10.8% (inactive)
Cc1c(C(=O)NC2=NCCS2)oc2ccccc12	–	-22.6% (inactive)
CC(C)c1ccc(/C=C/C(=O)NC2=NCCS2)cc1	0.839 µM	–
O=C(N/N=C/c1ccc[nH]1)c1cc2ccccc2o1	6.33 µM	–
Cc1cc(Cl)ccc1OCC(=O)N/N=C/c1ccc[nH]1	2.89 µM	–
O=C(N/N=C/c1ccc[nH]1)C1Cc2ccccc2O1 (stereo not given)	–	12.7% (inactive)

— PubChem BioAssay AID493226 (Broad Institute, 2011)
